Experimental data from different studies.
Lines come from different studies, so protocols differ. Converted amounts (≈) assume the structure as drawn.

Compound	tested on	test	test system	conditions	endpoint	value
O=C(Nc1ccc(Cl)cc1)Nc1cccc(-c2cn(Cc3ccc(Br)cc3)nn2)c1	Huh-7	cell growth or viability, CCK-8	–	50 µM, 72 h	viability	13.1%
CN(C)CCC(c1cccnc1)n1c(=S)[nH]c2ccc(Cl)cc2c1=O (stereo not drawn)	Mycobacterium tuberculosis	microbial growth	H37RV	–	MIC90	> 100 µM
N=C(CC(O)c1cc2c(F)cc(F)cc2c2cc(C(F)(F)F)ccc12)NCc1ccc(F)cc1 (stereo not drawn)	HepG2	cell growth or viability, neutral red	–	24 h	IC50	7.2 µM
Cc1ccc(CCNc2cc(-c3ccccn3)nc3cc(Br)nn23)cc1	Mycobacterium tuberculosis	microbial growth	H37RV	–	MIC	25 µM (≈ 10.2 µg/mL)
NC(=O)c1cc2[nH]c(=S)n(Cc3cccnc3)c(=O)c2cc1Cl	Mycobacterium tuberculosis	microbial growth	H37RV	–	MIC90	7.1 µM (≈ 2.46 µg/mL)
Nc1c(C(=O)N2CCCC2)sc2nc(-c3ccc4c(c3)OCO4)cc(C(F)(F)F)c12	HepG2	cell growth or viability	–	72 h	IC50	> 100 µM
N=C(CC(O)c1cc2c(F)cc(F)cc2c2cc(C(F)(F)F)ccc12)NC1CC(F)(F)C1 (stereo not drawn)	HepG2	cell growth or viability, neutral red	–	24 h	IC50	7.2 µM
COc1ccc(-c2cc(C(F)(F)F)c3c(N)c(C(=O)NC(C)C4CCCCC4)sc3n2)cc1 (stereo not drawn)	HepG2	cell growth or viability	–	72 h	IC50	> 100 µM
FC(F)(F)Oc1ccc(CCNc2cc(-c3ccccn3)nc3nncn23)cc1	Mycobacterium tuberculosis	microbial growth	H37RV	–	MIC	4 µM (≈ 1.6 µg/mL)
COc1ccc(-c2cc(C(F)(F)F)c3c(N)c(C(=O)Nc4c(C)cccc4C)sc3n2)cc1	HepG2	cell growth or viability	–	72 h	IC50	> 100 µM
N=C(CC(O)c1cc2c(F)cc(F)cc2c2cc(C(F)(F)F)ccc12)Nc1ccc(Br)c(F)c1 (stereo not drawn)	HepG2	cell growth or viability, neutral red	–	24 h	IC50	28.2 µM
O=c1c2nc(Cl)ccc2[nH]c(=S)n1Cc1cccnc1	Mycobacterium tuberculosis	microbial growth	H37RV	–	MIC90	> 100 µM
Cc1cccc(NC(=O)c2sc3nc(-c4ccco4)cc(C(F)(F)F)c3c2N)c1C	HepG2	cell growth or viability	–	72 h	IC50	> 100 µM
CCCc1ccc(CNc2cc(-c3ccccn3)nc3nncn23)cc1	Mycobacterium tuberculosis	microbial growth	H37RV	–	MIC	> 100 µM
COC1CN(C(=O)c2sc3ncccc3c2N)C1	HepG2	cell growth or viability	–	72 h	IC50	> 100 µM
NC(=S)c1ccc(Cn2c(=S)[nH]c3ccc(Cl)cc3c2=O)cn1	Mycobacterium tuberculosis	microbial growth	H37RV	–	MIC90	> 100 µM
Cc1cccc(NC(=O)c2sc3nc(-c4cccs4)cc(C(F)(F)F)c3c2N)c1C	HepG2	cell growth or viability	–	72 h	IC50	> 100 µM
CC(C)C(=O)OCc1cc2[nH]c(=S)n(Cc3cncc(C#N)c3)c(=O)c2cc1Cl	Mycobacterium tuberculosis	microbial growth	H37RV	–	MIC90	5.52 µM (≈ 2.37 µg/mL)
CCCCN(CCCC)C(=N)CC(O)c1cc2c(F)cc(F)cc2c2cc(C(F)(F)F)ccc12 (stereo not drawn)	HepG2	cell growth or viability, neutral red	–	24 h	IC50	16.6 µM
CC(C)C(=O)OCc1cc2[nH]c(=S)n(Cc3cncc(C(N)=S)c3)c(=O)c2cc1Cl	Mycobacterium tuberculosis	microbial growth	H37RV	–	MIC90	18 µM (≈ 8.33 µg/mL)
Cc1nnc2nc(-c3ccccn3)cc(NCCc3ccc(Cl)cc3)n12	Mycobacterium tuberculosis	microbial growth	H37RV	5 days	MIC	17 to 50 µM (≈ 6.2 to 18.2 µg/mL)
N=C(CC(O)c1cc2c(F)cc(F)cc2c2cc(C(F)(F)F)ccc12)Nc1cccc(F)c1 (stereo not drawn)	HepG2	cell growth or viability, neutral red	–	24 h	IC50	11.4 µM
COc1ccc(-c2cc(C(F)(F)F)c3c(N)c(C(=O)NC4COC4)sc3n2)cc1	HepG2	cell growth or viability	–	72 h	IC50	> 100 µM
O=c1c2cc(Cl)ccc2[nH]c(=S)n1Cc1ccc(-c2nnn[nH]2)nc1	Mycobacterium tuberculosis	microbial growth	H37RV	–	MIC90	87.4 µM (≈ 32.5 µg/mL)
CCC(NC(=O)c1sc2nc(-c3ccc(OC)cc3)cc(C(F)(F)F)c2c1N)c1ccccc1 (stereo not drawn)	HepG2	cell growth or viability	–	72 h	IC50	> 100 µM
O=c1c2cc(Cl)c(CO)cc2[nH]c(=S)n1Cc1cncnc1	Mycobacterium tuberculosis	microbial growth	H37RV	–	MIC90	3.23 µM (≈ 1.08 µg/mL)
CC(CNc1cc(-c2ccccn2)nc2nncn12)c1ccccc1 (stereo not drawn)	Mycobacterium tuberculosis	microbial growth	H37RV	–	IC90	35 µM
